Reference: ChEMBL document CHEMBL1135552, “Synthesis and biological activities of cyclic lanthionine enkephalin analogues: delta-opioid receptor selective ligands” (J Med Chem, 2002)

Tests used:
Mu-type opioid receptor [1] = molecular target: T1, Mu-type opioid receptor (Homo sapiens, UniProt P35372); experiment: Inhibition of binding of [3H]diprenorphine to cloned human Opioid receptor mu 1 expressed in CHO cell membrane;Range is in between (1.8-2.2); assay type: cell-based
[2] = molecular target: T2, Delta-type opioid receptor (Homo sapiens, UniProt P41143); experiment: Inhibition of binding of [3H]diprenorphine to cloned human Opioid receptor delta 1 expressed in CHO cell membrane;Range is between (1.7-2.3); assay type: cell-based
T2 sequence (P41143 whole entry): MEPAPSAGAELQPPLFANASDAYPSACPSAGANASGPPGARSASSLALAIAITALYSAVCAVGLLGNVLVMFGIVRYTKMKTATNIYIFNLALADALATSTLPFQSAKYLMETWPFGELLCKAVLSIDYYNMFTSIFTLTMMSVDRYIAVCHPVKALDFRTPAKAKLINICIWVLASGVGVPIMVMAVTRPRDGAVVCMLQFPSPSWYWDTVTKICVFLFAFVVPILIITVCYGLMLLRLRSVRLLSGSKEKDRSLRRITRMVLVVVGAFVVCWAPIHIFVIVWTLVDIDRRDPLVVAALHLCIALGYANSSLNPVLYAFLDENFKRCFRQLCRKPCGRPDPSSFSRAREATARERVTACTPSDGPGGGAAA

Rattus norvegicus [3] = species on record: Rattus norvegicus; experiment: Dosage necessary to produce half maximal effect; Range is in between (0.0010-0.0024); assay type: functional
Mu-type opioid receptor [4] = molecular target: Mu-type opioid receptor (Cavia porcellus, UniProt P97266); experiment: Ability to inhibit electrically evoked contractions of isolated muscle preparations of guinea pig ileum (GPI, mu receptor); assay type: functional, tissue-based
Mu-type opioid receptor (Cavia porcellus, UniProt P97266), sequence (P97266 whole entry): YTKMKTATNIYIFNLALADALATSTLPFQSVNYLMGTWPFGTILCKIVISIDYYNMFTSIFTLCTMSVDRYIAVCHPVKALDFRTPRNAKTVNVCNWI
Procedure, shortened: (§1)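 Electrically evoked contractions of isolated guinea pig ileum (GPI) or mouse vas deferens (MVD) preparations. A log dose-response curve for [Leu5]-enkephalin was run as standard on each ileum and vas preparation. IC50 values were normalised to that standard.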

[5] = molecular target: T3, Delta-type opioid receptor (Mus musculus, UniProt P32300); experiment: Ability to inhibit electrically evoked contractions of isolated muscle preparations of mouse vas deferens (MVD, delta receptor); assay type: functional; procedure, shortened: as §1
T3 sequence (P32300 whole entry): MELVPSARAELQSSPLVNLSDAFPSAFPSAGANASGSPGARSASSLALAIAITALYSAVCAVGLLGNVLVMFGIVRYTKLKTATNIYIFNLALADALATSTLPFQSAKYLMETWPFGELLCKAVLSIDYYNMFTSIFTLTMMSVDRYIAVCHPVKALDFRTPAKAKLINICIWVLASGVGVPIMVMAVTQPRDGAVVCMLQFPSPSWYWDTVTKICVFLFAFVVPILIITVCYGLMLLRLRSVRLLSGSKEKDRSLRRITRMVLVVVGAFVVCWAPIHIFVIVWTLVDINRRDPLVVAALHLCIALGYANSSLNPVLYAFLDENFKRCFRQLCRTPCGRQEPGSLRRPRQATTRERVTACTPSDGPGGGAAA

[6] = molecular target: T4, Kappa-type opioid receptor (Homo sapiens, UniProt P41145); experiment: Inhibition of binding of [3H]diprenorphine to cloned human Opioid receptor kappa 1 expressed in CHO cell membrane;Range is in between (1400-1900); assay type: cell-based
T4 sequence (P41145 whole entry): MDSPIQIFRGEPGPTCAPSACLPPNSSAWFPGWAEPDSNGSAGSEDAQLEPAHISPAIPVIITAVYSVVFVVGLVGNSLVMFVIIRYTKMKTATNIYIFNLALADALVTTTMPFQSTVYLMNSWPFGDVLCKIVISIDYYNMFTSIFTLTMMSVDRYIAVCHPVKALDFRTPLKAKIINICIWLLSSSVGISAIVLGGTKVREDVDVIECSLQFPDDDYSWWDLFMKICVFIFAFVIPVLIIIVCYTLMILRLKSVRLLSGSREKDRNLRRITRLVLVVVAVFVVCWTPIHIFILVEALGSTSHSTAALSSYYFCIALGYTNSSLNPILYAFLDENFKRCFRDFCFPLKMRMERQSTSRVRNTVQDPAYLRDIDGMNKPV
Procedure, shortened: (§2)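 Membranes from CHO cells expressing cloned human µ, δ or κ receptors in Tris-HCl pH 7.8 buffer with EGTA, MgCl2 and protease inhibitors. 50-100 µg protein with 0.4 nM (final) [3H]-diprenorphine, 60 min, room temperature. Filtered on PEI/BSA-treated GF/B filters, counted by scintillation. Nonspecific binding with 10 µM naloxone. Four-parameter one-site fit; Ki by Cheng-Prusoff.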

[7] = molecular target: T4, Kappa-type opioid receptor; experiment: Inhibition of binding of [3H]diprenorphine to cloned human Opioid receptor kappa 1 expressed in CHO cell membrane; assay type: cell-based
Mu-type opioid receptor [8] = molecular target: T1, Mu-type opioid receptor; experiment: Inhibition of binding of [3H]diprenorphine to cloned human Opioid receptor mu 1 expressed in CHO cell membrane;Range is in between (110-150); assay type: cell-based; procedure, shortened: as §2
[9] = molecular target: T2, Delta-type opioid receptor; experiment: Inhibition of binding of [3H]diprenorphine to cloned human Opioid receptor delta 1 expressed in CHO cell membrane;Range is between (0.66-0.95); assay type: cell-based; procedure, shortened: as §2
Rattus norvegicus [10] = species on record: Rattus norvegicus; experiment: Dosage necessary to produce half maximal effect; Range is in between (0.04-0.33); assay type: functional
[11] = molecular target: T3, Delta-type opioid receptor; experiment: Ability to inhibit electrically evoked contractions of isolated muscle preparations of mouse vas deference (MVD, delta receptor); assay type: functional; procedure, shortened: as §1
Mu-type opioid receptor [12] = molecular target: T1, Mu-type opioid receptor; experiment: Inhibition of binding of [3H]diprenorphine to cloned human Opioid receptor mu 1 expressed in CHO cell membrane;Range is in between (580-680); assay type: cell-based; procedure, shortened: as §2
[13] = molecular target: T2, Delta-type opioid receptor; experiment: Inhibition of binding of [3H]diprenorphine to cloned human Opioid receptor delta 1 expressed in CHO cell membrane;Range is between (0.35-2.5); assay type: cell-based; procedure, shortened: as §2
Rattus norvegicus [14] = species on record: Rattus norvegicus; experiment: Dosage necessary to produce half maximal effect; Range is in between (0.017-0.41); assay type: functional
Rattus norvegicus [15] = species on record: Rattus norvegicus; experiment: Dosage necessary to produce half maximal effect; Range is in between (98-163); assay type: functional
[16] = molecular target: T4, Kappa-type opioid receptor; experiment: Inhibition of binding of [3H]diprenorphine to cloned human Opioid receptor kappa 1 expressed in CHO cell membrane; range is in between (4700-8500); assay type: cell-based; procedure, shortened: as §2
Mu-type opioid receptor [17] = molecular target: T1, Mu-type opioid receptor; experiment: Inhibition of binding of [3H]diprenorphine to cloned human Opioid receptor mu 1 expressed in CHO cell membrane;Range is in between (1.3-3.7); assay type: cell-based
[18] = molecular target: T2, Delta-type opioid receptor; experiment: Inhibition of binding of [3H]diprenorphine to cloned human Opioid receptor delta 1 expressed in CHO cell membrane;Range is in between (0.62-0.65); assay type: cell-based
Rattus norvegicus [19] = species on record: Rattus norvegicus; experiment: Dosage necessary to produce half maximal effect; Range is in between (0.0010-0.0034); assay type: functional
Rattus norvegicus [20] = species on record: Rattus norvegicus; experiment: Dosage necessary to produce half maximal effect; Range is in between (10-24); assay type: functional

T1 sequence (P35372 whole entry): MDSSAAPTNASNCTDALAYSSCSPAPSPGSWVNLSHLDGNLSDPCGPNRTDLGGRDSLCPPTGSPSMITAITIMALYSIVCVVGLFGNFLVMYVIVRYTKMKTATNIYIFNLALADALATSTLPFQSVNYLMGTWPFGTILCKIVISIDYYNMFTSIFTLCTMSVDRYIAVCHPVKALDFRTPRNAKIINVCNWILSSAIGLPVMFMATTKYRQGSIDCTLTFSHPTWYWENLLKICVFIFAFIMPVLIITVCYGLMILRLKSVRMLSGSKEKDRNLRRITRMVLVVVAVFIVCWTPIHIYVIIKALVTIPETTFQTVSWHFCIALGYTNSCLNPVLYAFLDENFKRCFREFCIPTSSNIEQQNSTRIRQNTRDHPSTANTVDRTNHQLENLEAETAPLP

N[C@@H](Cc1ccc(O)cc1)C(=O)N[C@@H]1CSC[C@H](C(=O)O)NC(=O)[C@H](Cc2ccccc2)NC(=O)CNC1=O gave a Ki (Mu-type opioid receptor [1]) of 2 nM, a Ki [2] of 2 nM and an ED50 (Rattus norvegicus [3]) of 0.0015 nM. It also gave an IC50 (Mu-type opioid receptor [4]) of 0.56 nM, an IC50 [5] of 1.58 nM and a Ki [6] of 1600 nM.
For CC1(C)SC[C@@H](C(=O)O)NC(=O)[C@H](Cc2ccccc2)NC(=O)CNC(=O)[C@@H]1NC(=O)[C@@H](N)Cc1ccc(O)cc1, the Ki [7] was over 1000 nM, the Ki (Mu-type opioid receptor [8]) was 130 nM and the Ki [9] was 0.79 nM. The ED50 (Rattus norvegicus [10]) was 0.12 nM, the IC50 [11] was 0.26 nM and the IC50 (Mu-type opioid receptor [4]) was 82 nM.
CC1(C)SC[C@H](C(=O)O)NC(=O)[C@H](Cc2ccccc2)NC(=O)CNC(=O)[C@@H]1NC(=O)[C@@H](N)Cc1ccc(O)cc1 was tested, and the Ki [7] was over 10000 nM, the Ki (Mu-type opioid receptor [12]) was 630 nM and the Ki [13] was 0.93 nM. For the same compound, the ED50 (Rattus norvegicus [14]) was 0.26 nM, the IC50 [11] was 2.33 nM and the IC50 (Mu-type opioid receptor [4]) was 730 nM.
Compound CC1(C)SSC(C)(C)[C@@H](NC(=O)[C@@H](N)Cc2ccc(O)cc2)C(=O)NCC(=O)N[C@@H](Cc2ccccc2)C(=O)N[C@H]1C(=O)O has an ED50 (Rattus norvegicus [15]) of 130 nM.
With N[C@@H](Cc1ccc(O)cc1)C(=O)N[C@@H]1CSC[C@@H](C(=O)O)NC(=O)[C@H](Cc2ccccc2)NC(=O)CNC1=O the Ki [16] was 6400 nM, the Ki (Mu-type opioid receptor [17]) was 2.3 nM and the Ki [18] was 0.63 nM. The ED50 (Rattus norvegicus [19]) was 0.0018 nM, the IC50 (Mu-type opioid receptor [4]) was 1.06 nM and the IC50 [5] was 0.35 nM.
For CN1CC[C@]23c4c5ccc(O)c4O[C@H]2[C@@H](O)C=C[C@H]3[C@H]1C5 [MORPHINE], the ED50 (Rattus norvegicus [20]) was 15 nM.
